Source: ChEMBL document CHEMBL1140720, “Novel prodrugs of tegafur that display improved anticancer activity and antiangiogenic properties” (J Med Chem, 2008)
Each block holds one compound with its values, some of them ahead of it. Calls of active or inactive are those of the source. The rule behind the calls is not given here.

What was measured:
[1] = test system: HT-29; assay: Anticancer activity against human HT29 cells after 72 hrs by Hoechst test; type: functional, cell-based; details: HT-29, 72 h
In short: (§1)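 Cells seeded at 0.5–1 × 10^4/well for 24 h, then exposed in triplicate to a concentration titration for 72 h. Drug stock 0.5 M in DMSO, final DMSO ≤0.1%. Cells rinsed with PBS, fixed in 70% ethanol, and stained for DNA (Hoechst). IC50/IC90 taken from best-fit curves (linear or exponential) of % survival vs concentration, ≥3 independent experiments.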

[2] = test system: U-251; assay: Anticancer activity against human U251 cells after 72 hrs by Hoechst test; type: functional, cell-based; in short: as §1
[3] = Anticancer activity against human astrocytes cells after 72 hrs by Hoechst test; type: ADME, cell-based, Astrocyte; details: for IC50: Homo sapiens, Astrocyte, 72 h; for IC90 at 72 h: human, human astrocytes; in short: as §1
[4] = test system: HT-29; assay: Anticancer activity against human HT29 cells after 72 hrs in the presence of semicarbazide by Hoechst test; type: functional, cell-based; details: HT-29, 72 h
In short: (§2)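 Same 72 h Hoechst viability titration, run with or without co-addition of 500 µM semicarbazide as formaldehyde scavenger. IC50 and IC90 derived from dose-response curves.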

[5] = Anticancer activity against human MES-SA DXS cells after 72 hrs by Hoechst test; type: functional, cell-based; in short: as §1
[6] = Anticancer activity against human SK-ES cells after 72 hrs by Hoechst test; type: functional, cell-based; in short: as §1
[7] = Anticancer activity against human MES-SA cells after 72 hrs by Hoechst test; type: functional, cell-based; in short: as §1
[8] = test system: BXPC-3; assay: Anticancer activity against human BXPC3 cells after 72 hrs in the presence of semicarbazide by Hoechst test; type: functional, cell-based; details: BXPC-3, 72 h; in short: as §2
[9] = test system: CT26; assay: Anticancer activity against mouse CT26 cells after 72 hrs by Hoechst test; type: functional, cell-based; details: CT26, 72 h; in short: as §1
[10] = test system: HUVEC; assay: Effect on cell viability of HUVEC cells after 48 hrs; type: functional, cell-based; details: Homo sapiens
In short: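 HUVEC grown at 37 °C, 5% CO2. Seeded in 96-well plates, then exposed to a concentration titration for 48 h. Viability read by Hoechst DNA fluorescence after ethanol fixation. IC50/IC90 from best-fit curves of ≥3 independent experiments.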

[11] = test system: LS-1034; assay: Anticancer activity against human LS1034 cells after 72 hrs in the presence of semicarbazide by Hoechst test; type: functional, cell-based; details: LS-1034, 72 h; in short: as §2
[12] = test system: LS-1034; assay: Anticancer activity against human LS1034 cells after 72 hrs by Hoechst test; type: functional, cell-based; details: LS-1034, 72 h; in short: as §1
[13] = Anticancer activity against mouse Pan02 cells after 72 hrs by Hoechst test; type: functional, cell-based; details: Pan02, 72 h; in short: as §1
[14] = test system: BXPC-3; assay: Anticancer activity against human BXPC3 cells after 72 hrs by Hoechst test; type: functional, cell-based; details: BXPC-3, 72 h; in short: as §1
[15] = test system: CT26; assay: Anticancer activity against mouse CT26 cells after 72 hrs in the presence of semicarbazide by Hoechst test; type: functional, cell-based; details: CT26, 72 h; in short: as §2
[16] = test system: HT-29; assay: Antitumor activity against human HT29 xenografted CD1 mouse assessed as decrease in CEA level; type: functional
In short: (§3)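 Male nude CD1 mice implanted sc in the flank with HT-29 cells. Once tumors were palpable, oral dosing at 50 mg/kg (water vehicle), with vehicle-only controls; 14 controls, 12 per treated group. Tumors measured by caliper twice weekly, volume = (L × W²)/2. At the end, blood drawn for serum CEA.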

[17] = test system: HUVEC; assay: Antiangiogenic activity against HUVEC cells assessed as tube formation at 80 uM after 24 hrs; type: functional, cell-based; details: Homo sapiens
In short: (§4)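 HUVEC (5 × 10^4 cells/well) seeded on a matrigel layer in supplemented EGM-2 medium. Test agent added at 80 µM, triplicate wells, incubated 3 to 24 h. Tube formation was visualized by light microscopy and photographed at ×40.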

[18] = test system: HT-29; assay: Antitumor activity against human HT29 xenografted CD1 mouse at 50 mg/kg, po; type: functional, organism-based; parameters: dose 50 mg/kg; in short: as §3
[19] = test system: Mus musculus; assay: Inhibition of HDAC in po dosed mouse 4T1 tumor implanted in BALB/c mouse assessed as histone acetylation level after 4 hrs; type: functional
In short: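 Balb/c mice carrying sc 4T1 tumors (5 × 10^4 cells implanted), dosed orally at 100 mg/kg once tumors reached 1.0 cm³. Tumors excised 4 h later and histones extracted; 5 µg protein run on 15% SDS gels. Western blot for acetyl-H4 (Lys-12), normalized to pan-H3; fold change versus untreated.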

[20] = test system: BXPC-3; assay: Anticancer activity against human BXPC3 cells after 72 hrs in the presence of succinate by Hoechst test; type: functional, cell-based; details: BXPC-3, 72 h
In short: (§5)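 Same 72 h Hoechst viability titration, with or without co-addition of succinic acid at 2.5 mM. IC50 and IC90 derived from dose-response curves.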

[21] = test system: HT-29; assay: Anticancer activity against human HT29 cells after 72 hrs in the presence of HMTA by Hoechst test; type: functional, cell-based; details: HT-29, 72 h
In short: (§6)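 Same 72 h Hoechst viability titration, with or without co-addition of hexamethylenetetramine (HMTA) at 250 µM. IC50 and IC90 derived from dose-response curves.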

[22] = test system: HT-29; assay: Anticancer activity against human HT29 cells after 72 hrs in the presence of succinate by Hoechst test; type: functional, cell-based; details: HT-29, 72 h; in short: as §5
[23] = test system: HUVEC; assay: Antiangiogenic activity against HUVEC cells assessed as tube formation at 80 uM after 3 hrs; type: functional, cell-based; details: Homo sapiens; in short: as §4
[24] = test system: CT26; assay: Anticancer activity against mouse CT26 cells after 72 hrs in the presence of succinate by Hoechst test; type: functional, cell-based; details: CT26, 72 h; in short: as §5
[25] = test system: BXPC-3; assay: Anticancer activity against human BXPC3 cells after 72 hrs in the presence of HMTA by Hoechst test; type: functional, cell-based; details: BXPC-3, 72 h; in short: as §6
[26] = test system: LS-1034; assay: Anticancer activity against human LS1034 cells after 72 hrs in the presence of succinate by Hoechst test; type: functional, cell-based; details: LS-1034, 72 h; in short: as §5
[27] = test system: CT26; assay: Anticancer activity against mouse CT26 cells after 72 hrs in the presence of HMTA by Hoechst test; type: functional, cell-based; details: CT26, 72 h; in short: as §6
[28] = test system: LS-1034; assay: Anticancer activity against human LS1034 cells after 72 hrs in the presence of HMTA by Hoechst test; type: functional, cell-based; details: LS-1034, 72 h; in short: as §6
[29] = test system: HUVEC; assay: Antiangiogenic activity against HUVEC cells assessed as tube formation at 80 uM after 8 hrs; type: functional, cell-based; details: Homo sapiens; in short: as §4

SMILES: CCOP(=O)(OCC)OCn1c(=O)c(F)cn(C2CCCO2)c1=O (centres undefined)
- IC50 [1]: 19 µM
- IC90 [1]: 80 µM
- IC50 ([2]; Homo sapiens, U-251, 72 h): 73 µM
- IC90 ([2]; Homo sapiens, U-251, 72 h): 287 µM
- IC50 [3]: 832 µM
- IC90 at 72 h [3]: 2790 µM

- IC50 [1]: 67 µM
- IC50 [4]: 164 µM
- IC90 [4]: 303 µM
- IC50 [5]: 63 µM
- IC50 [6]: 45 µM
- IC90 [6]: 80 µM
- IC50 [7]: 79 µM
- IC50 ([2]; Homo sapiens, U-251, 72 h): 103 µM
- IC90 ([2]; Homo sapiens, U-251, 72 h): 223 µM
- IC50 [8]: 160 µM
- IC90 [8]: 460 µM
- IC50 [9]: 99 µM
- IC90 [9]: 170 µM
- IC50 [11]: 132 µM
- IC90 [11]: 296 µM
- IC50 [12]: 84 µM
- IC50 [13]: 96 µM
- IC90 [13]: 219 µM
- IC50 [14]: 74 µM
- IC50 [15]: 132 µM
- IC90 [15]: 252 µM
- IC50 [3]: 187 µM
- IC90 at 72 h [3]: 476 µM
SMILES: O=c1c(F)cn(C2CCCO2)c(=O)n1CO (centres undefined)
- IC50 [10]: 70 µM
- IC90 [10]: 120 µM

- IC50 [1]: 35 µM
- IC90 [1]: 84 µM
- IC50 [4]: 51 µM
- IC90 [4]: 138 µM
- IC50 [5]: 54 µM
- IC50 [6]: 47 µM
- IC90 [6]: 81 µM
- IC50 [7]: 71 µM
- IC50 ([2]; Homo sapiens, U-251, 72 h): 55 µM
- IC50 ([2]; u-251): 107 µM
- IC50 [8]: 88 µM
- IC90 [8]: 280 µM
- IC50 [9]: 27 µM
- IC90 [9]: 76 µM
- IC50 [11]: 34 µM
- IC90 [11]: 94 µM
- IC50 [12]: 42 µM
- IC90 [12]: 79 µM
- IC50 [13]: 46 µM
- IC90 [13]: 149 µM
- IC50 [14]: 81 µM
- IC50 [15]: 52 µM
- IC90 [15]: 105 µM
- IC50 [3]: 200 µM
- IC90 at 72 h [3]: 323 µM
SMILES: CCCC(=O)OCn1c(=O)c(F)cn(C2CCCO2)c1=O (centres undefined)
- IC50 [10]: 100 µM
- IC90 [10]: 170 µM
- Activity [16]: Active
- Activity [17]: Active
- Activity [18]: Active
- Activity [19]: 2

- IC50 [20]: 154 µM
- IC90 [20]: 719 µM
- IC50 [21]: 158 µM
- IC90 [21]: 612 µM
- IC50 [6]: 174 µM
- IC90 [6]: 531 µM
- IC50 [22]: 158 µM
- IC90 [22]: 644 µM
- IC50 [24]: 90 µM
- IC90 [24]: 311 µM
- IC50 ([2]; Homo sapiens, U-251, 72 h): 384 µM
- IC90 ([2]; Homo sapiens, U-251, 72 h): 1280 µM
- IC50 [25]: 145 µM
- IC90 [25]: 654 µM
- IC50 [26]: 172 µM
- IC90 [26]: 617 µM
- IC50 [27]: 107 µM
- IC90 [27]: 464 µM
- IC50 [28]: 193 µM
- IC90 [28]: 852 µM
- IC50 [13]: 179 µM
- IC90 [13]: 637 µM
- IC50 [3]: 4290 µM
- IC90 at 72 h [3]: 7680 µM
SMILES: O=c1[nH]c(=O)n(C2CCCO2)cc1F (centres undefined) [TEGAFUR]
- Activity [23]: inactive
- IC50 [10]: 1000 µM
- IC90 [10]: 3400 µM
- Activity [16]: Active
- Activity [17]: inactive
- Activity [29]: inactive
- Activity [18]: Active
- Activity [19]: 2
